Laboratory results taken from ChEMBL document CHEMBL5634095, “Design, synthesis and evaluation of novel pyrimidinylaminothiophene derivatives as FGFR1 inhibitors against human glioblastoma multiforme” (Eur J Med Chem, 2023).
Values belong to the molecule of their own block, whether it stands above or below them. Calls of active or inactive are those of the source. The rule behind the calls is not given here.

Assays:
U-87 MG [1] = experiment: Antiproliferative activity against human U-87 MG cells incubated for 48 hrs by MTT assay
U-87 MG [2] = experiment: Induction of cell cycle arrest in human U-87 MG cells assessed as decrease in G0 phase cell population at 1 uM incubated for 48 hrs by PI staining based flow cytometry analysis (reference value: 71.6 %); type: functional, U-87MG ATCC; set-up: scale not given: the % may be the effect or the level left
U-87 MG [3] = experiment: Induction of cell cycle arrest in human U-87 MG cells assessed as increase in G2/M phase cell population at 1 uM incubated for 48 hrs by PI staining based flow cytometry analysis (reference value: 14.5 %); type: functional, U-87MG ATCC
U-87 MG [4] = experiment: Induction of cell cycle arrest in human U-87 MG cells assessed as decrease in G0 phase cell population at 0.3 uM incubated for 48 hrs by PI staining based flow cytometry analysis (reference value: 71.6 %); type: functional, U-87MG ATCC; set-up: scale not given: the % may be the effect or the level left
[5] = Tmax in rat at 52.5 mg/kg, po measured upto 48 hrs by LC analysis; type: ADME, organism-based; conditions: in vivo
In short: (§1)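 Rats (n=5) dosed orally once with 52.5 mg/kg, dispersed in sodium carboxymethyl cellulose. Plasma separated at 1200×g, deproteinated with acetonitrile, then analysed by UHPLC on a C18 column with a methanol/formic acid eluent.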

U-87 MG [6] = experiment: Induction of cell cycle arrest in human U-87 MG cells assessed as increase in G2/M phase cell population at 0.3 uM incubated for 48 hrs by PI staining based flow cytometry analysis (reference value: 14.5 %); type: functional, U-87MG ATCC
U-87 MG [7] = experiment: Antitumor activity against human U-87 MG cells implanted in nude mouse assessed as reduction in CD31 expression at 50 mg/kg/day, po administered 5 times a week for 4 weeks by IHC analysis; type: functional, U-87MG ATCC; set-up: scale not given: the % may be the effect or the level left
HUVEC [8] = experiment: Anti-angiogenesis activity in HUVEC assessed as reduction in tube formation at 0.5 uM incubated for 24 hrs by matrigel based light microscopic analysis; type: functional, Homo sapiens; set-up: scale not given: the % may be the effect or the level left
[9] = Cmax in rat at 52.5 mg/kg, po measured upto 48 hrs by LC analysis; type: ADME, organism-based; conditions: in vivo; in short: as §1
[10] = Terminal half-life in rat at 52.5 mg/kg, po measured upto 48 hrs by LC analysis; type: ADME, organism-based; conditions: in vivo, read-out: beta t1/2 (converted); in short: as §1
Mus musculus = organism: Mus musculus; conditions: dose 50-75 mg/kg/day, route po, time 4.0 weeks
HUVEC [11] = experiment: Anti-angiogenesis activity in HUVEC assessed as reduction in tube formation at 2 uM incubated for 24 hrs by matrigel based light microscopic analysis; type: functional, Homo sapiens; set-up: scale not given: the % may be the effect or the level left
NIH3T3 = experiment: Cytotoxicity against mouse NIH/3T3 cells incubated for 48 hrs by MTT assay; type: toxicity, cell-based; conditions: nih3t3, 48 h
U-87 MG [12] = experiment: Inhibition of colony formation in human U-87MG cells
[13] = AUC in rat at 52.5 mg/kg, po measured upto 48 hrs by LC analysis; type: ADME, organism-based; conditions: in vivo; in short: as §1
U-87 MG [14] = experiment: Anti-invasive activity against human U-87 MG cells assessed as reduction in number of cells at upper well at 0.3 uM incubated for 24 hrs by crystal violet staining based inverted microscope analysis; type: functional, U-87MG ATCC
In short: (§2)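 Transwell top chambers coated with Matrigel (1:9 in serum-free DMEM). U-87 MG cells pretreated 20 min with 0.1% DMSO or compound, seeded at 1×10^4 cells/well, with complete medium below. After 24 h, non-invading cells removed and the rest fixed in paraformaldehyde, stained with 0.1% crystal violet, imaged at ×100 in six random fields and counted.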

U-87 MG [15] = experiment: Induction of cell cycle arrest in human U-87 MG cells assessed as decrease in G0 phase cell population at 3 uM incubated for 48 hrs by PI staining based flow cytometry analysis (reference value: 71.6 %); type: functional, U-87MG ATCC; set-up: scale not given: the % may be the effect or the level left
U-87 MG [16] = experiment: Antitumor activity against human U-87 MG cells implanted in nude mouse assessed as reduction in CD31 expression at 75 mg/kg/day, po administered 5 times a week for 4 weeks by IHC analysis; type: functional, U-87MG ATCC; set-up: scale not given: the % may be the effect or the level left
U-87 MG [17] = experiment: Anti-invasive activity against human U-87 MG cells assessed as reduction in number of cells at upper well at 3 uM incubated for 24 hrs by crystal violet staining based inverted microscope analysis; type: functional, U-87MG ATCC; in short: as §2
HUVEC [18] = experiment: Anti-angiogenesis activity in HUVEC assessed as reduction in tube formation at 0.1 uM incubated for 24 hrs by matrigel based light microscopic analysis; type: functional, Homo sapiens; set-up: scale not given: the % may be the effect or the level left
U-87 MG [19] = experiment: Antitumor activity against human U-87 MG cells implanted in nude mouse assessed as reduction in Ki67 expression at 75 mg/kg/day, po administered 5 times a week for 4 weeks by IHC analysis; type: functional, U-87MG ATCC; set-up: scale not given: the % may be the effect or the level left
U-87 MG [20] = experiment: Antitumor activity against human U-87 MG cells implanted in nude mouse assessed as reduction in Ki67 expression at 50 mg/kg/day, po administered 5 times a week for 4 weeks by IHC analysis; type: functional, U-87MG ATCC; set-up: scale not given: the % may be the effect or the level left
U-87 MG [21] = experiment: Induction of cell cycle arrest in human U-87 MG cells assessed as increase in G2/M phase cell population at 3 uM incubated for 48 hrs by PI staining based flow cytometry analysis (reference value: 14.5 %); type: functional, U-87MG ATCC

IC50 (U-87 MG [1]): 11.6 µM
Structure (SMILES): CNC(=O)c1ccsc1Nc1nc(Nc2ccc(N3CCC(N4CCOCC4)CC3)cc2)ncc1C

Tmax [5]: 4.4 h | Cmax [9]: 3900 ng/mL | half-life [10]: 14.3 h | IC50 (U-87 MG [12]): 0.12 µM | AUC at 48 h [13]: 71500 ng·h/mL | IC50 (U-87 MG [1]): 2.38 µM
Structure (SMILES): CNC(=O)c1ccsc1Nc1nc(Nc2ccc(N3CCC(N4CCOCC4)CC3)cc2)ncc1C(F)(F)F
Activity (U-87 MG [2]): 16.6% | Activity (U-87 MG [3]): 79.4% | Activity (U-87 MG [4]): 34.4% | Activity (U-87 MG [6]): 56.8% | Activity (U-87 MG [7]): 78.9% | Activity (HUVEC [8]): 59.7% | inhibition (Mus musculus): Active | Activity (HUVEC [11]): 81% | Activity (NIH3T3): Non-Toxic | Activity (U-87 MG [14]): 71 | Activity (U-87 MG [15]): 9.36% | Activity (U-87 MG [16]): 37.5% | Activity (U-87 MG [17]): 24 | Activity (HUVEC [18]): 10.4% | Activity (U-87 MG [19]): 62% | Activity (U-87 MG [20]): 38.4% | Activity (U-87 MG [21]): 86.8%

IC50 (U-87 MG [1]): 3.71 µM
Structure (SMILES): CNC(=O)c1ccsc1Nc1nc(Nc2ccc(N3CCN(CCO)CC3)cc2)ncc1C(F)(F)F

IC50 (U-87 MG [1]): 2.77 µM
Structure (SMILES): CNC(=O)c1ccsc1Nc1nc(Nc2ccc(N3CCC(N4CCCCC4)CC3)cc2)ncc1C(F)(F)F

IC50 (U-87 MG [1]): 30.1 µM
Structure (SMILES): CNC(=O)c1ccsc1Nc1nc(Nc2ccc(N3CCC(N4CCOCC4)CC3)cc2)ncc1Br

IC50 (U-87 MG [1]): > 50 µM
Structure (SMILES): CNC(=O)c1ccsc1Nc1nc(Nc2ccc(N3CCOCC3)cc2)ncc1C(F)(F)F

IC50 (U-87 MG [1]): 4.25 µM
Structure (SMILES): CNC(=O)c1ccsc1Nc1nc(Nc2ccc(N3CCC(N4CCOCC4)CC3)cc2)ncc1Cl

The next lines start with the molecule.

Structure (SMILES): CNC(=O)c1ccsc1Nc1nc(Nc2ccc(CCN3CCS(=O)(=O)CC3)cc2)ncc1C(F)(F)F
IC50 (U-87 MG [1]): 12.4 µM

Structure (SMILES): CNC(=O)c1cc(C(C)(C)C)sc1Nc1nc(Nc2ccc(N3CCOCC3)cc2)ncc1C(F)(F)F
IC50 (U-87 MG [1]): > 50 µM

Structure (SMILES): CNC(=O)c1ccsc1Nc1nc(Nc2cccc(N3CCOCC3)c2)ncc1C(F)(F)F
IC50 (U-87 MG [1]): 19.2 µM

Structure (SMILES): CNC(=O)c1ccsc1Nc1nc(Nc2ccc(CS(=O)(=O)N3CCOCC3)cc2)ncc1C(F)(F)F
IC50 (U-87 MG [1]): 18.9 µM

Structure (SMILES): CNC(=O)c1ccsc1Nc1nc(Nc2ccc(OCCN3CCOCC3)cc2)ncc1C(F)(F)F
IC50 (U-87 MG [1]): 12 µM

Structure (SMILES): CNC(=O)c1cc(-c2ccccc2)sc1Nc1nc(Nc2ccc(N3CCOCC3)cc2)ncc1C(F)(F)F
IC50 (U-87 MG [1]): 23.2 µM

Structure (SMILES): COc1cc(CCc2cc(NC(=O)c3ccc(N4C[C@@H](C)N[C@@H](C)C4)cc3)n[nH]2)cc(OC)c1 [FEXAGRATINIB]
IC50 (U-87 MG [1]): 25.4 µM
